Screening data deposited in PubChem BioAssay by several laboratories.
An excerpt weighted towards active compounds, which were near 1.4% of everything screened.
Apaf-1 inh: inhibitors of human Apaf-1 apoptosome | hit rate 0.71% among 330,000 | inhibition, % at 20 µM | reconstituted apoptosome caspase-3 activity, DEVD-Rh110 fluorescence; active = inhibition of at least 40% at 20 µM;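 also: plate controls were DMSO wells for no effect and DEVD-CHO caspase inhibitor wells for full effect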
Target sequence (O14727 whole entry, looked up): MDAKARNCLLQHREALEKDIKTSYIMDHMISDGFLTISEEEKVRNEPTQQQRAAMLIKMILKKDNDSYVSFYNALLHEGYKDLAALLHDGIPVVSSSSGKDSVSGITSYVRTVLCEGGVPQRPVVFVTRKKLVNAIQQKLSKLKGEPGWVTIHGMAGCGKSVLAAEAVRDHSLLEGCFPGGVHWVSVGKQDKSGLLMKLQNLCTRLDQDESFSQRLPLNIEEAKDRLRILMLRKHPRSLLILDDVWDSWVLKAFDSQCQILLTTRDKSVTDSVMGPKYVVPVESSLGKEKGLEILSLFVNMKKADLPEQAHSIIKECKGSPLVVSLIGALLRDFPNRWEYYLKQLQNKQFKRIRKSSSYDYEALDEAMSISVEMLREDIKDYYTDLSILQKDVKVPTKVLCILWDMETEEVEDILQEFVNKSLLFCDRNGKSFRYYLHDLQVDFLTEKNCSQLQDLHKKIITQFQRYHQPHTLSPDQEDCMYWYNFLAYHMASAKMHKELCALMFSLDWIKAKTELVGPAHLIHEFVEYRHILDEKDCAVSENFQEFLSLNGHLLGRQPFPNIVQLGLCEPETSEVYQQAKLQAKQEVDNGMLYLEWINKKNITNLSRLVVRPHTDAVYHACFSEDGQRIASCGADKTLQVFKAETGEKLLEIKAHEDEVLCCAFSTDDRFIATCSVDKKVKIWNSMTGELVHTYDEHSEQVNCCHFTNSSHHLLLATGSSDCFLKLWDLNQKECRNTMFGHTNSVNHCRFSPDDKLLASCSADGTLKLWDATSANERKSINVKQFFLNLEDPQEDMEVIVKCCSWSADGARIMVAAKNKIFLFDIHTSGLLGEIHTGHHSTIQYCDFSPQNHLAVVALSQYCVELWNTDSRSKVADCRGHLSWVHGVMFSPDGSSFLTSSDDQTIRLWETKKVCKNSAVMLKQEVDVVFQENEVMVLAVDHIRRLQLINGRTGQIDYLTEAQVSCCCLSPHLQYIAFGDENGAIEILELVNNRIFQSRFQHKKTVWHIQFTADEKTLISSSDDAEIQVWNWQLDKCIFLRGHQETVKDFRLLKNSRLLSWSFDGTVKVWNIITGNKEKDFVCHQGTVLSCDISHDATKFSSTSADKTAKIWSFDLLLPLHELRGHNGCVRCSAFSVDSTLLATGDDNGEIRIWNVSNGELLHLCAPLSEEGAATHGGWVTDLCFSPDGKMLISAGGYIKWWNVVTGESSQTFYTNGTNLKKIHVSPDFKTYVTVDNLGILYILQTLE
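System – cell-free apoptosome with Apaf-1, procaspase-3 and caspase-9 · Buffer or medium – pH 7.5 Hepes buffer with CHAPS, BSA, DTT · Also added – cytochrome c with DEVD-Rh110 · Times – 30 min compound preincubation, 50 min activation, room temperature · Technique – Rh110 fluorescence intensity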
UBC9 SUMO inh: inhibitors of human SUMOylation (UBC9); hit rate 0.36% among 290,000; HTRF SUMOylation assay, SAE1/SAE2 + UBC9, in vitro; P63279; AID 2006; inhibition, % at 35 µM; in the data active = inhibition above about 50%, passing the limit was not always enough
GSTO1 inh: GSTO1 inhibition, counter-screen for RBBP9 inhibitors. inhibition, % at 5.96 µM. recombinant GSTO1, activity-based probe fluorescence polarization. hit rate 1.1% among 300,000. AID 1974. P78417;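 active = inhibition above the campaign mean inhibition plus 3 SD, cut at about 35% in these data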;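 also: 0% = GSTO1-1 with DMSO and 100% = wells lacking GSTO1-1 enzyme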
Redox H2O2 prof: compounds producing H2O2 with reducing agent – biochemical, NIH compound library profiling, artefact control for MLSCN library redox annotation, primary screen. activation, % at 10 µM. DTT-dependent redox cycling H2O2, phenol red/HRP absorbance; 100% = 100 µM peroxide control, 0% = buffer. hit rate 0.03% among 200,000. AID 878;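 active = activation of at least 50% relative to the plate's high and low controls in the primary single-dose screen; inactive = activation below 50%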;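 also: compound incubated with DTT at 0.8 mM final as the reducing agent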
HKDC1 inh: blocks human hexokinase HKDC1 activity. Q2TB90. recombinant HKDC1, G6PDH/diaphorase resazurin coupled fluorescence. inhibition, % at 20 µM. hit rate 0.16% among 340,000. AID 493160;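 active = inhibition above about 35% when tested at 20 µM, limit read from the data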;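 also: plate controls were DMSO wells with enzyme for no effect and DMSO wells lacking enzyme for full effect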
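Test system: Recombinant HKDC1 (HK5) hexokinase enzyme, produced in-house | Input: HKDC1 at 5 µg/mL | Buffer or medium: Tris pH 8.0 buffer with MgCl2, Tween-20, BSA, BME | Schedule: 90 min reaction incubation at room temperature, dark | Technique: Resazurin-to-resorufin fluorescence via G6PDH and diaphorase coupling, 525/613 nm | Controls: DMSO wells with and without enzyme mix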
Numbers without * were called inactive; . = no result given.

SMILES | Apaf-1 inh | UBC9 SUMO inh | GSTO1 inh | Redox H2O2 prof | HKDC1 inh
COc1cccc(OC)c1-c1nn2c(-c3cc(-c4ccccc4)n[nH]3)nnc2s1 | 53* | 3 | -28 | 4 | 44*
COc1ccc(CC(=O)OCc2csc(CC(=O)Nc3ccc(C)cc3)n2)cc1 | 3 | . | . | . | -3
O=C(/C=C/c1cccc([N+](=O)[O-])c1)c1ccco1 | -5 | 11 | 12 | . | 17
O=C(c1cc(S(=O)(=O)N2CCC3(CC2)OCCO3)ccc1F)N1CCCCC1 | 2 | 14 | 5 | -1 | -1
CCOc1cc(/C=N/Nc2nnc(C)n2N)ccc1O | 3 | -8 | 37* | . | 7
COc1cc(C(c2c(C(=O)O)[nH]c3ccccc23)c2c(C(=O)O)[nH]c3ccccc23)ccc1OCc1ccccc1 | 26 | 20 | 0 | . | 15
COc1ccc(-c2nc3ccncc3[nH]2)cc1OC | -5 | 65* | 17 | -3 | -2
Cc1ccc(OC(C)C(=O)N=Nc2c(O)[nH]c3ccc([N+](=O)[O-])cc23)cc1 (configuration not stated) | 9 | 7 | 36* | -1 | -8
COc1ccc(-c2cc(=O)c3c(O)cc(O)cc3o2)cc1 | 9 | . | 0 | . | -4
O=[N+]([O-])c1cc(C(F)(F)F)cc([N+](=O)[O-])c1NN=C1CCCCC1 | 7 | 0 | 37* | 0 | -10
O=C(c1ccco1)N1N=C(c2cccs2)CC1c1cc([N+](=O)[O-])ccc1O (configuration not stated) | 2 | 17 | -2 | . | 0
CC(C)OC(=O)CSc1nnc(-c2ccccn2)n1-c1ccccc1 | 8 | -13 | 37* | -1 | 1
COc1ccc(CCN(C)C(=O)c2ccc(COc3ccccc3)o2)cc1OC | 66* | 3 | -1 | . | 3
Cc1cc(N2CCN(C)CC2)ccc1NC(=O)c1ccc(-c2ccc(Cl)cc2)o1 | 42* | . | 11 | . | -1
CCOC(=O)Cc1nnc(NC(=O)CSc2nnc3c4ccccc4n(C)c3n2)s1 | 4 | 34 | 35* | 2 | 3
O=C(Cn1c2ccccc2c(=O)c2ccccc21)Nc1ccccc1F | 3 | -1 | -1 | 0 | -10
CN1CCN(c2ccccc2NC(=O)c2ccc(-c3ccc(Cl)c(Cl)c3)o2)CC1 | 46* | 0 | 0 | . | 7
COc1ccc(-c2cc3nc4ccccc4n3c(N)c2C#N)cc1 | -7 | 57* | 38* | . | 6
CC(C)n1c(O)c(N=NC(=O)CNC(=O)CCc2ccccc2)c2ccccc21 | -6 | -7 | -1 | . | 0
C1=CC(c2cc3ccccc3o2)OC(CCc2ccccc2)C1 (configuration not stated) | 6 | 0 | 11 | . | 4
Cc1cc(NCCO)c2cc(O)ccc2n1 | -8 | 57* | -2 | 1 | 2
NC(=S)N/N=C/c1ccc(-c2cc(Cl)c(Cl)cc2Cl)o1 | 20 | 40 | -10 | 0 | -5
CC(C)N1CC=C2C(C#N)=C(N)C(C#N)(C#N)[C@H](c3ccoc3)[C@H]2C1 | . | 56* | 64* | 2 | .
CCNc1nc(-c2cc(C)n(Cc3ccco3)c2C)cs1 | 4 | 56* | 14 | 0 | -9
CCOC(=O)C1CCN(C(=O)Nc2ccc3c(c2)nc(C)n3C)CC1 | -4 | 12 | -2 | 0 | -1
SMILES | Apaf-1 inh | UBC9 SUMO inh | GSTO1 inh | Redox H2O2 prof | HKDC1 inh
CCCN(CCC)C(=O)c1cc([N+](=O)[O-])cc2c1-c1ccc([N+](=O)[O-])cc1C2=C(C#N)C#N | 12 | 11 | 21 | . | 41*
CCCCCCCCNCCS(=O)(=O)NCCCCCCCC | . | . | . | . | 2
O=C1c2ccc3c4c(ccc(c24)C(=O)N1c1ccc(O)cc1)C(=O)N(c1ccc(O)cc1)C3=O | -44 | -3 | 6 | 0 | 56*
O=C1c2ccccc2C(=O)C1(O)O | 68* | . | . | . | .
COC(=O)c1ccc(C(=O)OC)c(NC(=S)N2CCCC(CO)C2)c1 (configuration not stated) | 2 | 18 | 3 | -2 | -2
Fc1ccc(F)c(C2=NNC(=Nc3ccccc3F)SC2)c1 | -45 | 12 | 7 | 0 | -143
Oc1ccc(-c2c(-c3ccsc3)sc3ccccc23)cc1 | 4 | 0 | -2 | . | 1
NC(=O)[C@@H]1CCCNc2c(I)cc([N+](=O)[O-])cc2C(=O)N[C@@H](CCCN=C(N)N)C(=O)N[C@@H](CCCN=C(N)N)C(=O)N1 | 41* | 0 | 1 | 1 | .
S=C1NCN(Cc2ccco2)CN1 | -3 | 6 | 2 | . | -5
CCNC(=S)N=Nc1c(O)[nH]c2ccc([N+](=O)[O-])cc12 | -10 | -2 | 45* | -2 | 10
CCc1nnc(NC(=O)CSc2ccc(-c3ccco3)nn2)s1 | -1 | 28 | 36* | 0 | -6
CCOc1ccc(NC(=S)NC(=O)c2cccnc2)c([N+](=O)[O-])c1 | 0 | 5 | 0 | . | 1
O=C(Nc1ccc(Oc2ccccc2)cc1)C1CCN(c2c3c(nc4ncnn24)CCC3)CC1 | 41* | 15 | -4 | 3 | 0
C#CCOCCOCCOCCNc1nc(N2CCN(C(=O)CCCCCCCCCCNC(=O)[C@H]([C@@H](C)CC)n3cc(CCCCCN)nn3)CC2)nc(N2CCN(C(=O)CCCCCCCCCCNC(=O)[C@H]([C@@H](C)CC)n3cc(CCCCN=C(N)N)nn3)CC2)n1 | 71* | . | -6 | . | .
Nc1ccc(S(N)(=O)=O)cc1 | -1 | . | 0 | . | -4
Cc1ccc(NC(=O)Cn2c(=O)oc3cc(S(=O)(=O)N4CCC(C)CC4)ccc32)cc1C | 11 | 50* | -13 | -2 | -1
